# Screening results deposited in PubChem BioAssay by The Scripps Research Institute Molecular Screening Center.
# Shown are actives, neighbours in structure and some others; about 1.8% of the full set was active somewhere.
# NPY-Y1 PAM-ag: human NPY-Y1 potentiation or agonism, primary screen | P25929 | NPY-Y1 expressing cells, potentiator/agonist activation | activation, % at 3.6 µM | actives 0.37% (n = 220,000) | AID 1304; in the data active means activation above about 33%, passing the limit was not always enough;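 further: cells stimulated with NPY at EC10 then isoproterenol at EC100; 0% = low agonist plus stimulus and 100% = saturating agonist plus stimulus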
# NPY-Y1 antag: NPY-Y1 (human) receptor antagonism; actives 1% (n = 200,000); P25929; inhibition, % at 3.6 µM; HEK293-CNG Y1 cells, membrane potential fluorescence; NPY at EC95, then isoproterenol;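 active means inhibition above the campaign mean inhibition of all tested compounds plus 3 SD, cut at about 20% in these data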;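 further: 0% = DMSO wells given NPY plus isoproterenol and 100% = isoproterenol alone without NPY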
#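 Benchmarks – high control isoproterenol alone, low control NPY with isoproterenol · Material – HEK293 Y1/CNG channel cell line · Times – dye 3 h, compound 60 min room temperature, stimulation 45 min · Probe or stimulus – NPY (25 nM), isoproterenol (1 µM), Ro 20-1724 (25 µM) · Evaluation – % inhibition of NPY effect · Signal – fluorescence, membrane potential probe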
# NPY-Y2 PAM-ag: potentiators or agonists of human neuropeptide Y receptor Y2. activation, % at 3.6 µM. actives 0.45% (n = 220,000). P49146. cells expressing NPY-Y2, potentiator/agonist read-out. AID 1359; in the data active means activation above about 27%;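 further: cells stimulated with NPY near EC25 plus isoproterenol at EC100; 0% = vehicle plus submaximal agonist and 100% = vehicle plus saturating agonist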
# Target sequence (P49146 whole entry, looked up): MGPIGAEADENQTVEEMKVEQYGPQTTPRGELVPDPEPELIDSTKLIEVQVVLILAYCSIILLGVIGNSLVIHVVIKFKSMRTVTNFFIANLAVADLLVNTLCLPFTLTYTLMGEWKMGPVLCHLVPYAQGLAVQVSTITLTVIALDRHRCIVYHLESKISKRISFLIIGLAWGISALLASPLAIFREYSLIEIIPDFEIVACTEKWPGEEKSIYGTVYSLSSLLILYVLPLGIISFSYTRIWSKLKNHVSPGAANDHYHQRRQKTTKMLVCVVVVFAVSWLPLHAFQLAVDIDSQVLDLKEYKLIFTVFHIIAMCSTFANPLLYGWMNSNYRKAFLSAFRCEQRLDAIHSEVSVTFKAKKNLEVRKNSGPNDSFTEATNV
# NPY-Y2 antag: antagonists of human neuropeptide Y receptor Y2 | actives 0.99% (n = 140,000) | inhibition, % at 2.7 µM | NPY-Y2 expressing cells, antagonist mode | AID 793;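 further: 0% = vehicle with agonist challenge and 100% = reference antagonist with challenge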
# NPY1 antag conf: confirmation of human neuropeptide Y receptor Y1 antagonists; AID 1254; shares compounds with NPY-Y1 antag; HEK293-CNG NPY-Y1, membrane potential fluorescence, cAMP; NPY challenge against isoproterenol-raised cAMP; actives 21% (n = 1,200); inhibition, % at 3.6 µM; in the data active means inhibition above about 20%;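 further: 0% = vehicle with agonist plus stimulus and 100% = stimulus alone without agonist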
# NPY2 antag ctr: human NPY-Y2 antagonism in NPY-Y1 counter-screen | actives 28% (n = 1,200) | AID 1255 | shares compounds with NPY-Y1 antag | inhibition, % at 3.6 µM | HEK293 NPY-Y2 CNG membrane potential fluorescence; cells given NPY, then isoproterenol;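 further: 0% = DMSO with agonist challenge and 100% = reference antagonist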
# Numbers without * were called inactive; / = no result given; ! = not active in a repeat. Unless noted, no stated cut-off is given here; in the data, active means inhibition above about 17%; inactive means the rest.
SMILES,NPY-Y1 PAM-ag,NPY-Y1 antag,NPY-Y2 PAM-ag,NPY-Y2 antag,NPY1 antag conf,NPY2 antag ctr
CN(C)CCNC(=O)c1sc2cccc(F)c2c1Cl,-22.1,33.1*,-6.3,/,3.0,7.8
Cc1onc(-c2ccccc2)c1NC(=O)N(CCC#N)Cc1ccccc1,-5.2,/,-14.2,/,/,/
CCn1cc(CN(C)S(=O)(=O)c2cccc([N+](=O)[O-])c2)cn1,-6.1,1.6,7.8,/,/,/
CCCc1[nH]nc2c1C(c1ccsc1)C(C#N)=C(N)O2 (centres undefined),14.8,40.0*,-2.4,/,37.5*,22.3*
COC(=O)c1c(-c2ccccc2)c[nH]c1C,15.9,/,-0.9,/,/,/
CCN(CC)Cc1cc(CCNC(=O)c2ccc(Cl)cc2)ccc1O,4.2,3.5,-0.3,4.2,/,/
CC(C)(C)c1ccc(CSc2nnc(-c3ccccn3)n2Cc2ccco2)cc1,-16.4,21.1*,-15.8,16.1,6.7,12.9
Cc1ccccc1Nc1cccc2nonc12,-14.4,1.7,3.5,3.9,/,/
Cc1ccc(C(C)C)c(OCc2nn(CC(=O)c3ccc(OC(F)F)cc3)c3[n+]2CCCCC3)c1,-20.5,31.5*,-11.2,/,19.8,16.1
COC(=O)Nc1ccc(S(=O)(=O)NCc2ccccn2)cc1,6.3,41.3*,7.6,/,4.9,0.4
CCC(Oc1ccc2ccccc2c1)C(=O)O (centres undefined),-0.7,21.4*,-30.7,12.0,6.7,7.0
Cc1cc2oc(C(=O)NCc3ccc4c(c3)OCO4)c(C)c2cc1C,-73.9,27.7*,-32.3,15.1,23.3*,18.4*
CCOc1ccc(/C=N/OCC(=O)NCc2ccco2)cc1,0.6,-4.3,-19.1,/,/,/
O=C(NCc1ccco1)C1CCCN1C(=O)Nc1ccc(Cl)cc1 (centres undefined),17.5,1.9,10.2,/,/,/
CCn1c(C)nc2cc(C(=O)NNC(=S)Nc3ccc(OC)cc3)ccc21,-9.3,2.9,-4.7,/,/,/
CS(=O)(=O)N(CC(O)CON=C1c2ccccc2-c2ccccc21)c1ccc(F)cc1 (centres undefined),3.1,1.6,1.2,-1.1,/,/
COCc1[nH]nc2c1C(c1ccsc1)C(C#N)=C(N)O2 (centres undefined),-4.1,1.8,0.5,2.2,/,/
Clc1ccc(C2=Nn3c(nnc3-c3n[nH]c4c3CCC4)SC2)cc1,-36.1,7.1,-32.3,10.3,/,/
COc1ccc(COc2cc(-c3cccc(OC)c3)nc3ccc(NC(=O)c4ccc(N(C)C)cc4)cc23)cc1,-31.7,42.5*,-1.6,1.8,-1.7,1.7
Cc1ccccc1NC(=S)NC(=O)c1cc(-c2ccccc2)nc2ccccc12,-90.0,21.3*,-83.0,12.0,27.8*,37.9*
COc1ccc(/C=C/CN2CCC(CO)(Cc3ccccc3Cl)CC2)cc1,-46.8,29.7*,-22.4,/,13.2,18.3*
COc1cc(C=O)ccc1OCCOCCOc1ccccc1Cl,-7.5,20.5*,1.9,2.0,2.9,3.9
Cc1cccc(-c2nsc(SCC(=O)NCC3CCCO3)n2)c1 (centres undefined),10.8,30.0*,-5.5,/,4.5,1.9
Cc1cc(OCC(=O)N2CCc3ccccc3C2)c2c(-c3ccccc3)cc(=O)oc2c1,-0.2,20.8*,-21.7,13.3,13.1,10.7
CCOC(=O)c1cnc(SCCc2ccccc2)nc1N,-1.6,20.8*,-19.1,7.5,8.2,6.6
SMILES,NPY-Y1 PAM-ag,NPY-Y1 antag,NPY-Y2 PAM-ag,NPY-Y2 antag,NPY1 antag conf,NPY2 antag ctr
CC(C)COP(=O)(OCC(C)C)C(Nc1ccccc1)c1ccccc1 (centres undefined),12.5,/,-4.5,/,/,/
O=C(Nc1ccc(N2C(=O)CCC2=O)cc1Cl)c1cccs1,3.0,-1.2,-4.8,/,/,/
CCOC(=O)C1=C(c2ccccc2)O/C(=C(/C#N)C(F)(F)F)S1,-38.6,31.8*,-13.8,11.9,10.3,42.4*
C=CCOC(=O)C1=C[C@H](c2coc3ccccc3c2=O)[C@@H](CCCO)[C@H](OCC)O1,-19.8,-0.3,2.7,/,/,/
CC1=CC(=O)c2c(O)ccc(O)c2C1=O,11.4,-3.1,9.4,/,/,/
COc1cccc(OCC(=O)Nc2ccccc2-c2ccccc2)c1,-22.6,24.4*,-11.3,/,15.5,12.5
CC(C)(C)NC(=O)c1oc2ccccc2c1COc1ccccc1,-46.9,28.0*,-7.2,13.3,26.4*,13.6
Cc1nn(-c2ccccc2)c(Cl)c1/C=N/NC(=O)OC(C)(C)C,10.4,-2.8,-3.7,4.7,/,/
COc1ccccc1-n1c(-c2ccccc2)c[n+]2c1CCc1ccccc1-2,-66.5,33.3*,14.0,/,20.5*!,13.7
CC(/C=N/NC(=O)CSc1n[nH]c(=O)[nH]c1=O)=C\c1ccccc1,8.4,/,4.5,/,/,/
C=CCn1c(C)cc(C(=O)CSc2nnc(Cc3ccccc3)o2)c1C,-55.9,21.1*,-31.8,7.0,9.5,7.8
N#Cc1nc(-c2ccccc2F)oc1NCc1cccc2c1OCO2,-40.3,28.3*,-52.7,14.2,5.7,6.8
COc1ccc(-c2ccc(-c3noc(-c4ccco4)n3)c(OC)n2)cc1,-3.0,78.0*,6.5,1.1,3.2,4.8
N#Cc1sc2nc(N3CCCCC3)c3c(c2c1N)CCCC3,-22.0,-1.8,-14.2,0.9,/,/
CCCCC(=O)Nc1ccc(C(=O)N2CCN(C)CC2)cc1,-3.7,1.3,13.7,0.4,/,/
COc1ccc(C(CC(=O)NCC(OC)OC)NS(=O)(=O)c2ccc(Cl)cc2)cc1 (centres undefined),2.0,1.1,-17.1,/,/,/
Cc1ccc(C(C)C)c(OCc2n[nH]c(=S)o2)c1,-8.6,22.8*,-23.4,/,6.0,9.5
Cc1nsc(Nc2ccccc2)c1C#N,14.3,-0.7,2.2,/,/,/
O=C(COC(=O)/C=C/c1ccccc1)Nc1ccccc1Br,-30.2,4.2,-10.2,11.8,/,/
CCCn1c(NCc2cc(OC)ccc2OC)nc2ccccc21,-26.2,12.8,-16.9,11.4,/,/
CN(C)Cc1cc(CCNC(=O)c2ccc(Cl)cc2)ccc1O,-11.2,21.5*,4.9,2.0,-1.4,2.4
CCCOC(=O)C(C)n1c(-c2ccccc2)nc2ccccc2c1=O (centres undefined),-57.5,32.7*,-66.4,14.4,13.1,11.0
N=c1c2c(-c3ccccc3)c(-c3ccccc3)n(Cc3ccco3)c2ncn1CCCN1CCOCC1,-36.5,55.7*,-7.9,/,43.6*,38.7*
Cc1cc(SCC(=O)c2cccs2)nc2c(C)cccc12,-19.2,22.0*,-24.2,11.6,4.5,8.0
CN1CCN(CCCCC(=O)c2ccccc2)CC1,6.3,3.7,-10.0,2.3,/,/
